pIC50: −log10 of the molar value. Activity calls are given as the source filed them. The rule behind the calls is not given here.

Experiment [1] has as its system Mus musculus. Nature of the experiment: Protection against LPS-induced sepsis in C57/BL6 mouse model assessed as improvement in survival rate at 20 mg/kg, po preincubated with compound followed by LPS stimulation for 1 hr and measured every 12 hrs by 6 days. It counts as functional, organism-based. Particulars: time 6.0 day. The gist of the method: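 Sepsis model in C57BL/6 mice, n = 12 per group: oral 20 mg/kg, then intraperitoneal LPS 20 mg/kg 1 h later; saline control. Survival checked every 12 h and body weight every 24 h for 6 days.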

Experiment [2] relates to Mus musculus. In words: Protection against LPS-induced C57/BL6 mouse acute lung injury model assessed as improvement in structural distruption of lung tissue at 20 mg/kg via oral gavage preincubated for 30 mins followed by LPS stimulation for 6 hrs. It counts as functional, organism-based. The conditions noted are these: time 6.5 hrs. The gist of the method:
(§1)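 Mice dosed 20 mg/kg by gavage (dexamethasone 20 mg/kg comparator), intratracheal LPS 5 mg/kg 30 min later, killed at 6 h. Right upper lobe fixed in paraformaldehyde, H&E; lung wet/dry ratio; BALF protein, total cells and neutrophils counted; n = 5 mice per group, mean ± SEM.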

For the next experiment, the system named is LX-2. Nature of the experiment: Antiinflammatory activity in LPS-induced human LX2 cells assessed as inhibition of LPS-induced TNF-alpha release preincubated for 30 mins followed by LPS stimulation for 24 hrs by ELISA method. It counts as functional, cell-based. Put shortly:
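THP-1 or LX-2 cells in DMEM with 10% FBS, 37 °C, 5% CO2. Pretreated 30 min at 10, 5, 2.5 or 1.25 μM, then LPS 0.5 μg/mL for 24 h. IL-6 and TNF-α in medium measured by ELISA, normalized to lysate total protein; mean ± SEM of 3 independent experiments.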

Experiment [3] deals with Mus musculus. Nature of the experiment: Antiinflammatory activity in LPS-induced C57/BL6 mouse acute lung injury model assessed as decrease in TNF-alpha level in BALF at 20 mg/kg via oral gavage preincubated for 30 mins followed by LPS stimulation for 6 hrs by ELISA. Particulars: time 6.5 hrs.
Another experiment concerns J774.A1. In words: Antiinflammatory activity in LPS-induced mouse J774.A1 cells assessed as inhibition of LPS-induced TNF-alpha release at 10 uM preincubated for 30 mins followed by LPS stimulation for 24 hrs by ELISA method. Format: functional. Particulars: time 24.5 hrs. Put shortly: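 J774A.1 macrophages pretreated 30 min at 10 μM, then challenged with LPS 0.5 μg/mL for 24 h at 37 °C, 5% CO2. Medium IL-6 and TNF-α measured by ELISA, normalized to total lysate protein.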

The test system of experiment [4] is Mus musculus. In words: Protection against LPS-induced C57/BL6 mouse acute lung injury model assessed as reduction in lung wet/dry ratio at 20 mg/kg via oral gavage preincubated for 30 mins followed by LPS stimulation for 6 hrs. Particulars: time 6.5 hrs. Format: functional, organism-based. The gist of the method:
as §1

On to `COc1cc2nccc(Oc3ccc(NC(=O)c4cn(-c5ccccc5)c5ccccc5c4=O)cc3)c2cc1OC`, for which the outcome in the experiment with Mus musculus [1], with Mus musculus [2], in the experiment with Mus musculus [3] and in the experiment on Mus musculus [4] was Active. Also, in the experiment on LX-2, the negative-log IC50 (pIC50) was 5.54. The inhibition at 10 µM in the experiment with J774.A1 is 82.6%.

(Values after ChEMBL document CHEMBL5346889, “Discovery of 4-oxo-N-phenyl-1,4-dihydroquinoline-3-carboxamide derivatives as novel anti-inflammatory agents for the treatment of acute lung injury and sepsis” (Eur J Med Chem, 2023).)
